Test results reported in ChEMBL document CHEMBL1128597, “Picornavirus inhibitors: trifluoromethyl substitution provides a global protective effect against hepatic metabolism” (J Med Chem, 1995).

Columns and labels:
[1] = t1/2 in monkey liver microsomes; format: ADME, Microsome; settings: simiiformes
[2] = Tested for pharmacokinetic parameter in fasted Beagle dogs (Clearance value of the compound) iv administration.; format: ADME, organism-based, Canis lupus familiaris; settings: dog, in vivo
Outline: (§1)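 Single intravenous bolus of 10 mg/kg given to fasted beagle dogs. Plasma was extracted with hexane and assayed by GC with electron-capture detection or by reverse-phase HPLC, depending on the analyte. Concentrations below the minimum quantifiable level were ignored when computing means. Half-life and CL were derived from plasma profiles by model-independent methods, and AUC by the trapezoidal rule.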

[3] = Tested for pharmacokinetic parameter in fasted Beagle dogs (Area Under Curve value) iv administration.; format: ADME, organism-based, Canis lupus familiaris; settings: dog, in vivo; outline: as §1
[4] = Tested for pharmacokinetic parameter in fasted Beagle dogs (Half-life) iv administration.; format: ADME, organism-based, Canis lupus familiaris; settings: dog, in vivo; outline: as §1

| SMILES | half-life [1] | also measured |
| --- | --- | --- |
| Cc1cc(CCCOc2c(C)cc(-c3noc(C(F)F)n3)cc2C)on1 | 1.42 h |  |
| COCc1cc(CCCOc2c(C)cc(-c3noc(C(F)(F)F)n3)cc2C)on1 | 1.58 h |  |
| Cc1cc(CCCOc2c(C)cc(-c3noc(C(Cl)(Cl)Cl)n3)cc2C)on1 | 0.183 h |  |
| Cc1cc(CCCOc2c(C)cc(-c3noc(CF)n3)cc2C)on1 | 0.233 h |  |
| Cc1ccc(CCCOc2c(C)cc(-c3noc(C(F)(F)F)n3)cc2C)cn1 | 1.97 h |  |
| Cc1cc(CCCOc2c(C)cc(-c3noc(C(N)=O)n3)cc2C)on1 | 2.3 h |  |
| Cc1ccc(CCCOc2c(C)cc(-c3noc(C)n3)cc2C)cn1 | 1.37 h |  |
| Cc1nc(-c2cc(C)c(OCCCc3cccc(F)n3)c(C)c2)no1 | 0.283 h |  |
| Cc1cc(CCCOc2c(C)cc(-c3noc(C(C)(F)F)n3)cc2C)on1 | 1.1 h |  |
| CCOc1nc(-c2cc(C)c(OCCCc3cc(C)no3)c(C)c2)no1 | > 2.5 h |  |
| CC(=O)c1ccc(CCCOc2c(C)cc(-c3noc(C(F)(F)F)n3)cc2C)o1 | 1.05 h |  |
| Cc1cc(CCCOc2c(C)cc(-c3noc(C4CC4)n3)cc2C)on1 | 2.23 h |  |
| CCc1cc(CCCOc2c(C)cc(-c3noc(C(F)(F)F)n3)cc2C)on1 | > 2.5 h |  |
| COc1nc(-c2cc(C)c(OCCCc3cc(C)no3)c(C)c2)no1 | 0.55 h |  |
| Cc1cc(-c2noc(C(F)(F)F)n2)cc(C)c1OCCCc1cc(C[S+](C)[O-])no1 (centres undefined) | > 2.5 h |  |
| Cc1cc(CCCOc2c(C)cc(-c3noc(C)n3)cc2C)on1 | 0.45 h |  |
| CCc1cc(CCCOc2c(C)cc(-c3noc(C4CC4)n3)cc2C)on1 | 0.9 h |  |
| Cc1cc(-c2noc(C3CC3)n2)cc(C)c1OCCCc1cc(OCCO)no1 | > 2.5 h |  |
| Cc1cc(-c2noc(C(F)(F)F)n2)cc(C)c1OCCCc1cc(CO)no1 | > 2.5 h |  |
| Cc1cc(-c2noc(C(F)(F)F)n2)cc(C)c1OCCCc1cccc(F)n1 | > 2.5 h |  |
| Cc1cc(CCCOc2c(C)cc(-c3noc(C(F)(F)F)n3)cc2C)on1 [PLECONARIL] | > 2.5 h | clearance [2]: 12.8 mL/min/kg; AUC [3]: 11800 ng·h/mL; half-life [4]: 27 h |
| Cc1cc(CCCCCOc2c(Cl)cc(C3=NCCO3)cc2Cl)on1 [WIN-54954] |  | clearance [2]: 31.8 mL/min/kg; AUC [3]: 4910 ng·h/mL; half-life [4]: 7 h |

More lines, main results first:

| half-life [1] | SMILES | also measured |
| --- | --- | --- |
| 0.283 h | Cc1cc(CCCOc2c(C)cc(-c3noc(C#N)n3)cc2C)on1 |  |
| 0.533 h | Cc1cc(CCCOc2c(C)cc(-c3noc(CC(F)(F)F)n3)cc2C)on1 |  |
| 0.183 h | CCc1cc(CCCOc2c(C)cc(-c3noc(C)n3)cc2C)on1 |  |
| > 2.5 h | Cc1cc(-c2noc(C3CC3)n2)cc(C)c1OCCCc1cc(C2CC2)no1 |  |
| 0.5 h | COCc1cc(CCCOc2c(C)cc(-c3noc(C)n3)cc2C)on1 |  |
| > 2.5 h | Cc1cc(-c2noc(C3CC3)n2)cc(C)c1OCCCc1cc(CO)no1 |  |
| > 2.5 h | Cc1cc(-c2noc(C(F)(F)F)n2)cc(C)c1OCCCc1cc(CS(C)(=O)=O)no1 |  |
| > 2.5 h | CCOc1cc(CCCOc2c(C)cc(-c3noc(C4CC4)n3)cc2C)on1 |  |
| > 2.5 h | CCOCc1cc(CCCOc2c(C)cc(-c3noc(C(F)(F)F)n3)cc2C)on1 |  |
| > 2.5 h | COCc1cc(CCCOc2c(C)cc(-c3noc(C4CC4)n3)cc2C)on1 |  |
| 0.617 h | CC(=O)c1ccc(CCCOc2c(C)cc(-c3noc(C)n3)cc2C)o1 |  |
| 0.55 h | Cc1nc(-c2cc(C)c(OCCCc3cc(C(F)(F)F)no3)c(C)c2)no1 |  |
